Experimental data as given in ChEMBL document CHEMBL1123333, “Synthesis and antiviral activity of certain nucleoside 5'-phosphonoformate derivatives” (1986).

Assays:
Vero [1] = assay: Virus rating against Herpes simplex virus type 2 of strain 333; format: functional, Chlorocebus sabaeus
How it was run: (§1)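 Virus-infected confluent Vero cells treated with compound in seven 0.5-log steps (final 5.0–5000 μM) after 30-min adsorption at 37 °C, duplicate wells per concentration. CPE scored microscopically 0 (normal) to 4 (complete destruction) after 72 h at 37 °C, 5% CO2.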

Vero [2] = assay: Compound was tested for antiviral activity against Herpes simplex virus type 2 of strain 333; format: functional; details: Chlorocebus sabaeus, read-out: ED50 (the source's name)
Vero [3] = assay: Maximum tolerated concentration (MTC), the lowest concentration that produced microscopically evident toxicity to confluent vero cells; format: functional, Chlorocebus sabaeus
How it was run: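 Uninfected confluent Vero monolayers in DMEM with 10% newborn bovine serum, single well per concentration, exposed to compound at final 5.0–5000 μM (0.5-log steps) for 72 h at 37 °C, 5% CO2. Cytotoxicity was any microscopic change in morphology or monolayer density from lysis, rounding or detachment. MTC = lowest concentration showing such change.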

Vero [4] = assay: Virus rating against para 3; format: functional, Chlorocebus sabaeus; how it was run: as §1
Vero [5] = assay: Virus rating against Herpes simplex virus type 1 of strainHF; format: functional, Chlorocebus sabaeus; how it was run: as §1
Vero [6] = assay: Compound was tested for antiviral activity against para 3; format: functional; details: Chlorocebus sabaeus, read-out: ED50 (the source's name)
Vero [7] = assay: Compound was tested for antiviral activity against measles virus; format: functional; details: Chlorocebus sabaeus, read-out: ED50 (the source's name)
Vero [8] = assay: Compound was tested for antiviral activity against vaccinia; format: functional; details: Chlorocebus sabaeus, read-out: ED50 (the source's name)
Vero [9] = assay: Virus rating against vaccinia; format: functional, Chlorocebus sabaeus; how it was run: as §1
Vero [10] = assay: Compound was tested for antiviral activity against Herpes simplex virus type 1 (HF); format: functional; details: Chlorocebus sabaeus, read-out: ED50 (the source's name)
Vero [11] = assay: Virus rating against measles virus; format: functional, Chlorocebus sabaeus; how it was run: as §1
Vero [12] = assay: Compound was tested for antiviral activity against Herpes simplex virus type 2 (MS); format: functional; details: Chlorocebus sabaeus, read-out: ED50 (the source's name)
Vero [13] = assay: Virus rating against Herpes simplex virus type 1 of strain KOS; format: functional, Chlorocebus sabaeus; how it was run: as §1
Vero [14] = assay: Compound was tested for antiviral activity against Herpes simplex virus type 1(KOS); format: functional; details: Chlorocebus sabaeus, read-out: ED50 (the source's name)
Vero [15] = assay: Virus rating against Herpes simplex virus type 2 of strain MS; format: functional, Chlorocebus sabaeus; how it was run: as §1
Vero [16] = assay: Virus rating against Herpes simplex virus type 1 of strain HF; format: functional, Chlorocebus sabaeus; how it was run: as §1

| Structure (SMILES) | VR (Vero [1]) | EC50 (Vero [2]) [µM] | MTC (Vero [3]) [µM] | VR (Vero [4]) | VR (Vero [5]) | EC50 (Vero [6]) [µM] | EC50 (Vero [7]) [µM] | EC50 (Vero [8]) [µM] | VR (Vero [9]) | EC50 (Vero [10]) [µM] | VR (Vero [11]) | EC50 (Vero [12]) [µM] | VR (Vero [13]) | EC50 (Vero [14]) [µM] | VR (Vero [15]) | VR (Vero [16]) |
| --- | --- | --- | --- | --- | --- | --- | --- | --- | --- | --- | --- | --- | --- | --- | --- | --- |
| Nc1ncnc2c1ncn2C1O[C@H](COP(=O)(O)C(=O)O)[C@@H](O)[C@H]1O (stereo partly specified) | 0.7 | 1600 | >5000 | 0 | 0.18 | > 5000 | 3000 | 740 | 0.65 | > 5000 | 0.38 | 360 | 0 | > 5000 | 1.15 | – |
| NC(=O)P(=O)(O)OC[C@H]1OC(n2cnc3c(O)nc(N)nc32)[C@H](O)[C@@H]1O (stereo partly specified) | 1.16 | 300 | >5000 | 0.1 | 0 | > 5000 | 900 | > 5000 | 0 | > 5000 | 0.7 | 970 | 0 | > 5000 | 0.91 | – |
| NC(=O)P(=O)(O)OC[C@H]1OC(n2cnc3c(N)ncnc32)[C@H](O)[C@@H]1O (stereo partly specified) | 1.24 | 440 | >5000 | 0.1 | 0.28 | > 5000 | 2800 | > 5000 | 0 | > 5000 | 0.45 | 830 | 0 | > 5000 | 1 | – |
| CCOC(=O)P(=O)(O)OC[C@H]1OC(n2cnc3c(N)ncnc32)[C@H](O)[C@@H]1O (stereo partly specified) | 0.72 | 1000 | >5000 | 0 | 0.3 | > 5000 | > 5000 | > 5000 | 0.23 | > 5000 | – | 820 | 0 | > 5000 | 1.12 | – |
| CCOC(=O)P(=O)(O)OC[C@H]1OC(n2cnc3c(O)nc(N)nc32)[C@H](O)[C@@H]1O (stereo partly specified) | 1.02 | 600 | >5000 | 0.1 | – | > 5000 | 500 | > 5000 | 0 | > 5000 | 0.68 | 820 | 0 | > 5000 | 0.9 | 0.22 |
| Nc1nc(O)c2ncn([C@H]3C[C@H](O)[C@@H](COP(=O)(O)C(=O)O)O3)c2n1 | 1.26 | 230 | 5000 | 0.25 | 0.22 | – | > 5000 | > 5000 | 0 | > 5000 | 0.1 | 350 | 0.1 | > 5000 | 1.18 | – |
| O=C([O-])P(=O)([O-])[O-].[Na+].[Na+].[Na+] [FOSCARNET SODIUM] | 2.08 | 20 | >5000 | 0.4 | 1.3 | 5000 | > 5000 | > 5000 | 0.1 | 230 | 0 | 89 | 1.37 | 170 | 1.74 | – |
| Nc1nc(O)c2ncn(C3O[C@H](COP(=O)(O)C(=O)O)[C@@H](O)[C@H]3O)c2n1 (stereo partly specified) | 0.22 | > 5000 | >5000 | 0.1 | 0.2 | > 5000 | 330 | > 5000 | 0 | > 5000 | 0.62 | > 5000 | 0 | > 5000 | 0.18 | – |
| Nc1ncnc2c1ncn2[C@H]1C[C@H](O)[C@@H](COP(=O)(O)C(=O)O)O1 | 1.77 | 54 | >5000 | – | 1.08 | – | 900 | > 5000 | 0 | 730 | 0.7 | 40 | 0.65 | 1800 | 1.85 | – |
